Test results reported in ChEMBL document CHEMBL1134636, “Structure-activity studies on nociceptin analogues: ORL1 receptor binding and biological activity of cyclic disulfide-containing analogues of nociceptin peptides” (J Med Chem, 2001).
Peptide text beside a SMILES is read from it.

Key:
[1] = target: T1, Nociceptin receptor (Homo sapiens, UniProt P41146); assay: Efficacy for human ORL1 receptor expressing HEK293 cell membrane; format: functional, cell-based
Method in brief: (§1)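 Membranes from HEK-293 cells expressing human ORL1 (10 μg) were incubated for 30 min at 24 °C with peptides (0.01 nM to 10 μM) in 20 mM HEPES pH 7.4 with 100 mM NaCl, 10 mM MgCl₂, 1 mM EDTA, 5 μM GDP and 400 pM [³⁵S]GTPγS. Binding was read with WGA-coated SPA beads.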

[2] = target: T1, Nociceptin receptor; assay: Efficacy for human ORL1 receptor expressing HEK293 cells; format: functional, cell-based; method in brief: as §1
[3] = target: T1, Nociceptin receptor; assay: Displacement of [3H]NC from human ORL1 receptor expressing HEK293 cell membrane; format: cell membranes

T1 sequence (P41146 whole entry): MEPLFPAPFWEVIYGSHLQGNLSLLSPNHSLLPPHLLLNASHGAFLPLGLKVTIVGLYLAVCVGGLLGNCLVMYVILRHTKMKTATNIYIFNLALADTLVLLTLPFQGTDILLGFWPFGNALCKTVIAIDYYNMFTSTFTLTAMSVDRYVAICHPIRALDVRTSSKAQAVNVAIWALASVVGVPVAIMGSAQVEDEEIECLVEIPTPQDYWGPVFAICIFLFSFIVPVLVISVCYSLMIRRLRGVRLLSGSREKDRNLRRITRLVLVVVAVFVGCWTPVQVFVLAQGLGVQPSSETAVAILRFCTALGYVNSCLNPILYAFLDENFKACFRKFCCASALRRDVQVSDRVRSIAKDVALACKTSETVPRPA

Structure (SMILES): C[C@H](NC(=O)[C@H](CO)NC(=O)[C@H](CCCCN)NC(=O)[C@H](CCCN=C(N)N)NC(=O)[C@H](C)NC(=O)[C@H](CS)NC(=O)[C@@H](NC(=O)[C@H](Cc1ccccc1)NC(=O)CNC(=O)CNC(=O)[C@H](Cc1ccccc1)NC(=O)[C@@H](N)CS)[C@@H](C)O)C(=O)N[C@@H](CCCN=C(N)N)C(=O)N[C@@H](CCCCN)C(N)=O (H-CFGGFTCARKSARK-NH2)
- Emax [1]: 12%

Structure (SMILES): C[C@H](NC(=O)CNC(=O)[C@@H](NC(=O)[C@H](Cc1ccccc1)NC(=O)CNC(=O)CNC(=O)[C@H](Cc1ccccc1)NC(=O)[C@@H](N)CS)[C@@H](C)O)C(=O)N[C@@H](CCCN=C(N)N)C(=O)N[C@@H](CCCCN)C(=O)N[C@@H](CS)C(=O)N[C@@H](C)C(=O)N[C@@H](CCCN=C(N)N)C(=O)N[C@@H](CCCCN)C(N)=O (H-CFGGFTGARKCARK-NH2)
- Emax [1]: 59%

Structure (SMILES): C[C@H](NC(=O)CNC(=O)[C@@H](NC(=O)[C@H](Cc1ccccc1)NC(=O)CNC(=O)CNC(=O)[C@H](Cc1ccccc1)NC(=O)[C@@H](N)CS)[C@@H](C)O)C(=O)N[C@@H](CCCNC(=N)N)C(=O)N[C@@H](CCCCN)C(=O)N[C@@H](CO)C(=O)N[C@@H](CS)C(=O)N[C@@H](CCCNC(=N)N)C(=O)N[C@@H](CCCCN)C(N)=O (H-CFGGFTGARKSCRK-NH2)
- EC50 ([2]; hek293): 286 nM
- IC50 ([3]; hek293): 1290 nM

Structure (SMILES): C[C@H](NC(=O)[C@H](CO)NC(=O)[C@H](CCCCN)NC(=O)[C@H](CCCNC(=N)N)NC(=O)[C@H](CS)NC(=O)CNC(=O)[C@@H](NC(=O)[C@H](Cc1ccccc1)NC(=O)CNC(=O)CNC(=O)[C@H](Cc1ccccc1)NC(=O)[C@@H](N)CS)[C@@H](C)O)C(=O)N[C@@H](CCCNC(=N)N)C(=O)N[C@@H](CCCCN)C(N)=O (H-CFGGFTGCRKSARK-NH2)
- EC50 ([2]; hek293): > 10000 nM
- IC50 ([3]; hek293): 2710 nM

Structure (SMILES): C[C@H](NC(=O)CNC(=O)[C@@H](NC(=O)[C@H](Cc1ccccc1)NC(=O)CNC(=O)CNC(=O)[C@@H](N)Cc1ccccc1)[C@@H](C)O)C(=O)N[C@@H](CCCNC(=N)N)C(=O)N[C@@H](CCCCN)C(=O)N[C@@H](CS)C(=O)N[C@@H](C)C(=O)N[C@@H](CCCNC(=N)N)C(=O)N[C@@H](CCCCN)C(=O)N[C@@H](CS)C(N)=O (H-FGGFTGARKCARKC-NH2)
- EC50 [2]: 3.9 nM
- IC50 [3]: 0.471 nM

Structure (SMILES): C[C@H](NC(=O)CNC(=O)[C@@H](NC(=O)[C@H](Cc1ccccc1)NC(=O)CNC(=O)CNC(=O)[C@@H](N)Cc1ccccc1)[C@@H](C)O)C(=O)N[C@@H](CCCN=C(N)N)C(=O)N[C@@H](CCCCN)C(=O)N[C@@H](CS)C(=O)N[C@@H](C)C(=O)N[C@@H](CCCN=C(N)N)C(=O)N[C@@H](CCCCN)C(=O)N[C@@H](CS)C(N)=O (H-FGGFTGARKCARKC-NH2)
- Emax [1]: 105%

Structure (SMILES): C[C@H](NC(=O)[C@H](CO)NC(=O)[C@H](CCCCN)NC(=O)[C@H](CCCNC(=N)N)NC(=O)[C@H](CS)NC(=O)CNC(=O)[C@@H](NC(=O)[C@H](Cc1ccccc1)NC(=O)CNC(=O)CNC(=O)[C@@H](N)Cc1ccccc1)[C@@H](C)O)C(=O)N[C@@H](CCCNC(=N)N)C(=O)N[C@@H](CCCCN)C(=O)N[C@@H](CS)C(N)=O (H-FGGFTGCRKSARKC-NH2)
- EC50 [2]: 22.3 nM
- IC50 [3]: 37.2 nM

Structure (SMILES): C[C@H](NC(=O)[C@H](CO)NC(=O)[C@H](CCCCN)NC(=O)[C@H](CCCN=C(N)N)NC(=O)[C@H](CS)NC(=O)CNC(=O)[C@@H](NC(=O)[C@H](Cc1ccccc1)NC(=O)CNC(=O)CNC(=O)[C@@H](N)Cc1ccccc1)[C@@H](C)O)C(=O)N[C@@H](CCCN=C(N)N)C(=O)N[C@@H](CCCCN)C(=O)N[C@@H](CS)C(N)=O (H-FGGFTGCRKSARKC-NH2)
- Emax [1]: 101%

Structure (SMILES): C[C@H](NC(=O)[C@H](CO)NC(=O)[C@H](CCCCN)NC(=O)[C@H](CCCN=C(N)N)NC(=O)[C@H](C)NC(=O)[C@@H]1CSSC[C@H](N)C(=O)N[C@@H](Cc2ccccc2)C(=O)NCC(=O)NCC(=O)N[C@@H](Cc2ccccc2)C(=O)N[C@@H]([C@@H](C)O)C(=O)N1)C(=O)N[C@@H](CCCN=C(N)N)C(=O)N[C@@H](CCCCN)C(N)=O (HELM PEPTIDE1{C.F.G.G.F.T.C.A.R.K.S.A.R.K.[am]}$PEPTIDE1,PEPTIDE1,1:R3-7:R3$$$V2.0)
- Emax [1]: 18%

Structure (SMILES): C[C@@H]1NC(=O)CNC(=O)[C@H]([C@@H](C)O)NC(=O)[C@H](Cc2ccccc2)NC(=O)CNC(=O)CNC(=O)[C@H](Cc2ccccc2)NC(=O)[C@@H](N)CSSC[C@@H](C(=O)N[C@@H](C)C(=O)N[C@@H](CCCN=C(N)N)C(=O)N[C@@H](CCCCN)C(N)=O)NC(=O)[C@H](CCCCN)NC(=O)[C@H](CCCN=C(N)N)NC1=O (HELM PEPTIDE1{C.F.G.G.F.T.G.A.R.K.C.A.R.K.[am]}$PEPTIDE1,PEPTIDE1,1:R3-11:R3$$$V2.0)
- Emax [1]: 81%

Structure (SMILES): C[C@@H]1NC(=O)CNC(=O)[C@H]([C@@H](C)O)NC(=O)[C@H](Cc2ccccc2)NC(=O)CNC(=O)CNC(=O)[C@H](Cc2ccccc2)NC(=O)[C@@H](N)CSSC[C@@H](C(=O)N[C@@H](CCCNC(=N)N)C(=O)N[C@@H](CCCCN)C(N)=O)NC(=O)[C@H](CO)NC(=O)[C@H](CCCCN)NC(=O)[C@H](CCCNC(=N)N)NC1=O (HELM PEPTIDE1{C.F.G.G.F.T.G.A.R.K.S.C.R.K.[am]}$PEPTIDE1,PEPTIDE1,1:R3-12:R3$$$V2.0)
- EC50 [2]: 439 nM
- IC50 [3]: 387 nM

Structure (SMILES): C[C@H](NC(=O)[C@H](CO)NC(=O)[C@H](CCCCN)NC(=O)[C@H](CCCNC(=N)N)NC(=O)[C@@H]1CSSC[C@H](N)C(=O)N[C@@H](Cc2ccccc2)C(=O)NCC(=O)NCC(=O)N[C@@H](Cc2ccccc2)C(=O)N[C@@H]([C@@H](C)O)C(=O)NCC(=O)N1)C(=O)N[C@@H](CCCNC(=N)N)C(=O)N[C@@H](CCCCN)C(N)=O (HELM PEPTIDE1{C.F.G.G.F.T.G.C.R.K.S.A.R.K.[am]}$PEPTIDE1,PEPTIDE1,1:R3-8:R3$$$V2.0)
- EC50 [2]: > 10000 nM
- IC50 [3]: 874 nM

Structure (SMILES): C[C@H](NC(=O)CNC(=O)[C@@H](NC(=O)[C@H](Cc1ccccc1)NC(=O)CNC(=O)CNC(=O)[C@@H](N)Cc1ccccc1)[C@@H](C)O)C(=O)N[C@@H](CCCNC(=N)N)C(=O)N[C@@H](CCCCN)C(=O)N[C@H]1CSSC[C@@H](C(N)=O)NC(=O)[C@H](CCCCN)NC(=O)[C@H](CCCNC(=N)N)NC(=O)[C@H](C)NC1=O (HELM PEPTIDE1{F.G.G.F.T.G.A.R.K.C.A.R.K.C.[am]}$PEPTIDE1,PEPTIDE1,10:R3-14:R3$$$V2.0)
- EC50 [2]: 4.37 nM
- IC50 [3]: 0.122 nM

Structure (SMILES): C[C@H](NC(=O)CNC(=O)[C@@H](NC(=O)[C@H](Cc1ccccc1)NC(=O)CNC(=O)CNC(=O)[C@@H](N)Cc1ccccc1)[C@@H](C)O)C(=O)N[C@@H](CCCN=C(N)N)C(=O)N[C@@H](CCCCN)C(=O)N[C@H]1CSSC[C@@H](C(N)=O)NC(=O)[C@H](CCCCN)NC(=O)[C@H](CCCN=C(N)N)NC(=O)[C@H](C)NC1=O (HELM PEPTIDE1{F.G.G.F.T.G.A.R.K.C.A.R.K.C.[am]}$PEPTIDE1,PEPTIDE1,10:R3-14:R3$$$V2.0)
- Emax [1]: 99%

Structure (SMILES): C[C@@H]1NC(=O)[C@H](CO)NC(=O)[C@H](CCCCN)NC(=O)[C@H](CCCN=C(N)N)NC(=O)[C@@H](NC(=O)CNC(=O)[C@@H](NC(=O)[C@H](Cc2ccccc2)NC(=O)CNC(=O)CNC(=O)[C@@H](N)Cc2ccccc2)[C@@H](C)O)CSSC[C@@H](C(N)=O)NC(=O)[C@H](CCCCN)NC(=O)[C@H](CCCN=C(N)N)NC1=O (HELM PEPTIDE1{F.G.G.F.T.G.C.R.K.S.A.R.K.C.[am]}$PEPTIDE1,PEPTIDE1,7:R3-14:R3$$$V2.0)
- Emax [1]: 95%
